The list is not random: actives were taken first. Their share in the collection is about 4.5%.
APP 5'UTR act: activators of APP 5'UTR luciferase reporter, primary screen, SH-SY5Y cells | SH-SY5Y APP 5'UTR luciferase reporter, luminescence; zero percent = DMSO vehicle wells | activation, % at 2 µM | 190,000 compounds, 1% hits;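 active = activation above a set limit, based on mean plus 3 SD of controls, cut at about 140% in these data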
STAT1 act: STAT1 signaling activators, primary screen, cell-based, HTS, luciferase reporter; NIH 3T3 STAT1-luciferase reporter, IFN-gamma, luminescence; 100% = IFN-gamma alone, no compound; activation (% of control), % at 5.5 µM; 200,000 compounds, 2.6% hits;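 active = activation above the screen-wide mean activation plus 3 SD, cut at about 130% in these data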;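 also: raw ratio to IFN-gamma control signal so 100% means no change and 0% no light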
NF-kB neuron act: activators of NF-kB expression in neurons, primary screen, cell-based, HTS; AID 1239, 2008; 190,000 compounds, 1.6% hits; human neuronal cells, NF-kB reporter expression; active compounds read high; fold change at 12.5 µM; in the data active = fold change above about 3.3
MDM2 E3 inh: MDM2-luciferase reporter signal enhancers, primary screen, MDM2 E3 ligase inhibitor project, cell-based, luminescence, 1536-well; E3 ubiquitin-protein ligase Mdm2 (Homo sapiens), Q00987; cell-based MDM2 ubiquitination luciferase reporter, 2 h; 0 = plate control, 100 = twice control, blank-subtracted; signal enhancement, % at 5 µM; 210,000 compounds, 0.11% hits; AID 1230, 2008;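 active = signal enhancement of 30% or more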;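 also: luminescence tracks abundance of the self-degrading MDM2-luciferase fusion protein; higher signal means inhibition of MDM2 E3 ligase activity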
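Buffer or medium: Cells held in DMEM | Assay system: Stable mammalian line carrying autodegrading MDM2–luciferase fusion reporter | Quantity: 2000 cells/well | Times: 4 h settle plus 2 h compound, 37 °C | Doses: One concentration, 5 µM, with 0.2% DMSO | Technique: Luminescence with SteadyLite reagent, 15 min at room temperature | Benchmarks: Plate controls and plate blanks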
AHR act: AHR activators, primary screen, cell-based, luminescence, luciferase reporter, human | 320,000 compounds, 2.5% hits | AID 2796, 2010 | AHR-responsive luciferase reporter cells | activation, % at 5 µM; in the data active = activation above about 47%;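 also: 0% = vehicle wells and 100% = reference agonist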
PERK inh: block of dimerizer-induced PERK translation repression, primary screen, PERK inhibitor project, CHO PERK-DD cells, SEAP luminescence, HTS. Eukaryotic translation initiation factor 2-alpha kinase 3 (Homo sapiens), Q9NZJ5. CHO PERK-DD fusion, SEAP luminescence translation reporter. inhibition, % at 5.6 µM. 220,000 compounds, 0.17% hits. AID 1416, 2008;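 active = inhibition above the mean inhibition of all tested compounds plus 3 SD, set separately per screening campaign, cut at about 2.9% in these data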;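 also: PERK kinase domain activated by AP20187 dimerizer at 100 nM; 0% = DMSO with dimerizer and 100% = rapamycin at 8.4 µM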
Target sequence (Q9NZJ5 whole entry, looked up, the tested form may be a part): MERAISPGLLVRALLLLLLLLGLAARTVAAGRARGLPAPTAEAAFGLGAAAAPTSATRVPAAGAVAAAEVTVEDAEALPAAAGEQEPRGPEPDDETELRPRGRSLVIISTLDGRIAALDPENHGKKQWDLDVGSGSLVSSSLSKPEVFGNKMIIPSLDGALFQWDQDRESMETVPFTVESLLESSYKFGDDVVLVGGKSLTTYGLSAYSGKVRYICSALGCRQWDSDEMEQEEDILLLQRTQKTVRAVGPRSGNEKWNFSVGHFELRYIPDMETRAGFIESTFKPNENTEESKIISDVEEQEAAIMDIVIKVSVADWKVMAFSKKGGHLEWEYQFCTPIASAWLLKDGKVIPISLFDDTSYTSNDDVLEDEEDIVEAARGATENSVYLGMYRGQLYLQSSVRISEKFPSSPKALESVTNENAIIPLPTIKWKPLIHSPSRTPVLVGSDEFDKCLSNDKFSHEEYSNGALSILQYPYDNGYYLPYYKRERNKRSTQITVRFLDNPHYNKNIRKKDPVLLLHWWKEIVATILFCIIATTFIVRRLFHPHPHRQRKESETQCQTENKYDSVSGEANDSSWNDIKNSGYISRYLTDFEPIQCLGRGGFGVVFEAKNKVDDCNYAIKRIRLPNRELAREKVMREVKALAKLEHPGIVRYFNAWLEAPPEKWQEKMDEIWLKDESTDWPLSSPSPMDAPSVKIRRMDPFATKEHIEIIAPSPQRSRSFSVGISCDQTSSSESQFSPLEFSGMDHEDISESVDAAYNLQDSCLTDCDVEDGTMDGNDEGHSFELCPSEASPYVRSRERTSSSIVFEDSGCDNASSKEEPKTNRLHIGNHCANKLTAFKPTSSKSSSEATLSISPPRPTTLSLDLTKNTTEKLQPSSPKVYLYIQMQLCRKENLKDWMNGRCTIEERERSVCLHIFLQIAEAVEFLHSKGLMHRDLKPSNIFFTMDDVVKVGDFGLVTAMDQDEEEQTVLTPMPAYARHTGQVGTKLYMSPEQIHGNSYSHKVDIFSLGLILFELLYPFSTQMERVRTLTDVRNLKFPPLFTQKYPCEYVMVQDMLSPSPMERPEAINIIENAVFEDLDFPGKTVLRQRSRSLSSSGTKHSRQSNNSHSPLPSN
* hit, by the source's call.

Results for CC(Cc1cccnc1)NC(=O)c1cc(COc2c(F)cccc2F)on1 (stereo not drawn) ?
AHR act: 48*

Results for O=C1NC(c2ccccc2Cl)Nc2ccccc21 (stereo not drawn) ?
APP 5'UTR act: -5; STAT1 act: 96; NF-kB neuron act: 1.1; MDM2 E3 inh: 13; AHR act: 1; PERK inh: 1

How did CC(c1ccco1)N(C(=O)COc1ccc(Cl)cc1)c1ccccn1 (stereo not drawn) do in these assays?
APP 5'UTR act: 83; STAT1 act: 102; NF-kB neuron act: 0.99; MDM2 E3 inh: -12; AHR act: 5; PERK inh: 1

What do the screens show for `Cc1ccc(C2=NN3C(C2)c2ccccc2OC32C(=O)Nc3ccccc32)cc1` (stereo not drawn)?
APP 5'UTR act: 204*; STAT1 act: 107; NF-kB neuron act: 8.7*; MDM2 E3 inh: -1; AHR act: 47*; PERK inh: 1

Results for CCCn1nc(NC(=O)c2cccs2)c2cc3cc(C)ccc3nc21 ?
MDM2 E3 inh: -2; AHR act: 18; PERK inh: -3

How did COc1ccc(NC(=O)c2ccc3c(c2)N(C)CCS3)cc1 do in these assays?
AHR act: 72*

Results for Cc1ccc(-n2c(SCC(=O)NCC3CCCO3)nc3n[nH]c(C)c3c2=N)cc1Cl (stereo not drawn) ?
APP 5'UTR act: -7; STAT1 act: 95; NF-kB neuron act: 0.5; MDM2 E3 inh: -8; AHR act: 59*; PERK inh: -2

What do the screens show for `COc1ccc([C@H]2CC(=O)C=C(c3ccc(OC)nc3)C2)cc1`?
AHR act: 8

Results for CCCc1cc(C(=O)Nc2cc(OC)c(Cl)cc2OC)no1 ?
APP 5'UTR act: 1; STAT1 act: 98; NF-kB neuron act: 2; MDM2 E3 inh: -5; AHR act: 62*; PERK inh: 0

What do the screens show for `O=C(Nc1ccc(OC(F)(F)F)cc1)c1ccc2ccccc2n1`?
APP 5'UTR act: 32; STAT1 act: 103; NF-kB neuron act: 1.6; MDM2 E3 inh: -8; AHR act: 47*; PERK inh: 0

Results for Cc1cccc(NC(=O)c2nc[nH]c2C(=O)NCCCCNC(=O)c2[nH]cnc2C(=O)Nc2cccc(C)c2)c1 ?
AHR act: 1

What do the screens show for `CCc1nnc(NC(=O)c2ccc3c(=O)n4c(nc3c2)CCCCC4)s1`?
MDM2 E3 inh: -1; AHR act: 6; PERK inh: -1

How did N/C(=N\OC(=O)c1ccco1)c1ccccc1 do in these assays?
APP 5'UTR act: 142*; STAT1 act: 143*; NF-kB neuron act: 2.2; MDM2 E3 inh: 6; AHR act: 6; PERK inh: 0

How did CC1(C)Oc2ccc(NC(=O)c3ccco3)cc2O1 do in these assays?
APP 5'UTR act: 116; STAT1 act: 129*; NF-kB neuron act: 3; MDM2 E3 inh: -23; AHR act: 16; PERK inh: 0

How did Cc1ccc(S(=O)(=O)N2CCOCC2)cc1NCC(=O)Nc1ccc(OC(F)(F)F)cc1 do in these assays?
AHR act: 0

What do the screens show for `O=C(CCSc1ccccc1)NC1CCCCCC1`?
APP 5'UTR act: -4; STAT1 act: 144*; NF-kB neuron act: 1.1; MDM2 E3 inh: -15; AHR act: 2; PERK inh: 0

What do the screens show for `O=C(CC1Nc2ccccc2NC1=O)Nc1cc(Cl)cc(Cl)c1` (stereo not drawn)?
APP 5'UTR act: -8; STAT1 act: 101; NF-kB neuron act: 0.89; MDM2 E3 inh: 0; AHR act: 48*; PERK inh: -1

Results for Cn1cnc2c(oc3ccccc32)c1=O ?
AHR act: 2

Results for COc1ccc(-c2nc3cnccn3c2NCc2ccccc2)cc1SC1CCCCC1 ?
AHR act: 50*

Results for CN(C)c1oc(-c2ccc(Cl)cc2)nc1S(=O)(=O)c1ccccc1 ?
APP 5'UTR act: -13; STAT1 act: 131*; NF-kB neuron act: 0.97; MDM2 E3 inh: 2; AHR act: -2; PERK inh: 1

What do the screens show for `Cc1ccc2c(c1)sc(=NC(=O)C1CC1)n2C`?
AHR act: 54*; PERK inh: 0

Results for CCN(CC)C(=O)c1sc2nc(-c3ccc(OC)cc3)cn2c1C ?
APP 5'UTR act: 117; STAT1 act: 143*; NF-kB neuron act: 2.9; MDM2 E3 inh: -30; AHR act: 1; PERK inh: -1

Results for Cc1nn(C(CC(=O)O)C(=O)O)c(C)c1Br (stereo not drawn) ?
APP 5'UTR act: -4; STAT1 act: 97; NF-kB neuron act: 1; MDM2 E3 inh: -7; AHR act: 0; PERK inh: 0

Results for CCc1ccccc1NC(=O)C1CCN(C(=O)N2CCOc3ccccc32)CC1 ?
AHR act: -2

What do the screens show for `COc1ccc(-c2cc(C(=O)NCC(C)C)no2)cc1`?
APP 5'UTR act: 26; STAT1 act: 133*; NF-kB neuron act: 5*; MDM2 E3 inh: -32; AHR act: -5; PERK inh: 1

What do the screens show for `Cn1cc(/C=C(\NC(=O)c2ccccc2)C(=O)NCCN2CCOCC2)c2ccccc21`?
AHR act: 13

What do the screens show for `CC(=O)Nc1ccc(NC(=O)C2CC(=O)N(C(C)C)C2)cc1` (stereo not drawn)?
AHR act: 1

How did COc1ccc(C(=O)Nc2ccc(Nc3ccccc3)cc2)cc1OC do in these assays?
AHR act: -1

What do the screens show for `CCc1cc2ccc(OC)cc2nc1SCC(=O)NNC(=O)c1ccco1`?
APP 5'UTR act: -11; STAT1 act: 101; NF-kB neuron act: 1.1; MDM2 E3 inh: 2; AHR act: 53*; PERK inh: 1

What do the screens show for `Cc1ccc(S(=O)(=O)c2c(COC(=O)c3ccc(Cl)cc3)c(-c3ccccc3)nn2C)cc1`?
APP 5'UTR act: 10; STAT1 act: 96; NF-kB neuron act: 0.92; MDM2 E3 inh: -3; AHR act: 2; PERK inh: -1

How did COc1cccc(-c2noc(-c3ccc4c(c3)OCO4)n2)c1 do in these assays?
APP 5'UTR act: 159*; STAT1 act: 62; NF-kB neuron act: 5.7*; MDM2 E3 inh: -65; AHR act: 25; PERK inh: 1

What do the screens show for `O=C(NCCc1ccc(F)cc1)Nc1ccc2c(c1)OCO2`?
APP 5'UTR act: 48; STAT1 act: 134*; NF-kB neuron act: 2.2; MDM2 E3 inh: -22; AHR act: 41; PERK inh: 0

Results for Cc1cccnc1NC(=O)CCNC(=O)c1ccccc1Cl ?
AHR act: 2
